How the values were obtained:
CCRF-CEM [1] = experiment: In vitro cytotoxicity against CEM cells; assay type: functional, cell-based, Homo sapiens
[2] = system: Human immunodeficiency virus 1; experiment: Antiviral activity against Immunodeficiency virus type-1 (HIV-1) in peripheral blood mononuclear cells; assay type: functional, organism-based
How it was run: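 HIV-1 infection of human peripheral blood mononuclear (PBM) cells; EC50 reported in µM.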

[3] = In vitro cytotoxicity against PBM cells; assay type: functional, cell-based, Homo sapiens
Vero [4] = experiment: (§1) In vitro cytotoxicity against Vero cells; assay type: functional, cell-based, Chlorocebus sabaeus
Hepatitis B virus = experiment: Antiviral activity against Hepatitis B virus (HBV) in 2.2.15 cells; assay type: functional, organism-based; details: HepG2 2.2.15
[5] = system: Human immunodeficiency virus 1; experiment: (§2) Anti HIV activity against cloned FTC-sensitive mutant xxBRU HIV-1; assay type: functional, organism-based
[6] = system: Human immunodeficiency virus 1; experiment: (§3) Anti HIV activity against cloned FTC/3TC-resistant mutant M184V HIV-1; assay type: functional, organism-based
[7] = system: Human immunodeficiency virus 1; experiment: as §2; assay type: functional
[8] = system: Human immunodeficiency virus 1; experiment: as §3; assay type: functional
[9] = Fold increase expressed as ratio of EC50 from M184V virus to that from xxBRU virus; assay type: functional
[10] = Fold increase expressed as ratio of EC90 from M184V virus to that from xxBRU virus; assay type: functional
CCRF-CEM [11] = experiment: In vitro cytotoxicity againstCEM cells; assay type: functional, cell-based; details: Homo sapiens
Vero [12] = experiment: as §1; assay type: functional, cell-based; details: Chlorocebus sabaeus

SMILES | IC50 (CCRF-CEM [1]; Homo sapiens, CCRF-CEM) | EC50 ([2]; Human immunodeficiency virus 1) | IC50 ([3]; Homo sapiens, PBMC) | IC50 (Vero [4]; Chlorocebus sabaeus, Vero) | EC50 [2] | EC50 (Hepatitis B virus) | further results
Nc1ccn([C@@H]2C[Se][C@@H](CO)O2)c(=O)n1 | > 100 µM | > 100 µM | > 100 µM | > 100 µM | – | – | –
Nc1nc(=O)n([C@@H]2C[Se][C@@H](CO)O2)cc1F (stereo in doubt; (+)) | – | – | – | – | 95.3 µM | – | –
OC[C@H]1O[C@H](n2cnc3c(O)ncnc32)C[Se]1 | > 100 µM | > 100 µM | > 100 µM | > 100 µM | – | > 10 µM | –
Cc1cn([C@H]2C[Se][C@@H](CO)O2)c(=O)[nH]c1=O | > 100 µM | > 10 µM | > 100 µM | > 100 µM | – | > 10 µM | –
Nc1ccn([C@H]2C[Se][C@@H](CO)O2)c(=O)n1 (stereo in doubt; 9c) | > 100 µM | – | > 100 µM | > 100 µM | 2.7 µM | 1.2 µM | EC50 [5]: 1.84 µM; EC50 [6]: 108 µM; EC90 [7]: 6.9 µM; EC90 [8]: 337 µM; FI [9]: 59; FI [10]: 49
Nc1nc(O)c2ncn([C@H]3C[Se][C@@H](CO)O3)c2n1 | > 100 µM | 28.9 µM | > 100 µM | > 100 µM | – | > 10 µM | –
Nc1nc(=O)n([C@@H]2C[Se][C@@H](CO)O2)cc1F (stereo in doubt; (-)) | > 100 µM | – | > 100 µM | > 100 µM | 6.4 µM | – | –
Nc1nc(=O)n([C@H]2C[Se][C@@H](CO)O2)cc1F (stereo in doubt; (-)) | – | – | – | – | 0.2 µM | – | –
Nc1nc(=O)n([C@H]2C[Se][C@@H](CO)O2)cc1F (racemic) | > 100 µM | – | > 100 µM | > 100 µM | 0.73 µM | 1.2 µM | –
O=c1ccn([C@@H]2C[Se][C@@H](CO)O2)c(=O)[nH]1 | > 100 µM | 101 µM | > 100 µM | > 100 µM | – | > 10 µM | –
Nc1nc(O)c2ncn([C@@H]3C[Se][C@@H](CO)O3)c2n1 | > 100 µM | > 100 µM | > 100 µM | > 100 µM | – | > 10 µM | –
Nc1nc(=O)n([C@H]2C[Se][C@@H](CO)O2)cc1F (stereo in doubt; (+)) | – | – | – | – | 41.9 µM | – | –
OC[C@H]1O[C@@H](n2cnc3c(O)ncnc32)C[Se]1 | > 100 µM | > 100 µM | > 100 µM | > 100 µM | – | > 10 µM | –
Nc1nc(=O)n([C@@H]2C[Se][C@@H](CO)O2)cc1F (stereo in doubt; 10d) | – | – | – | – | 57.1 µM | > 10 µM | –
Nc1ccn([C@H]2C[Se][C@@H](CO)O2)c(=O)n1 (stereo in doubt; (-)) | – | – | – | – | 0.9 µM | – | EC50 [5]: 0.11 µM; EC50 [6]: > 50 µM; EC90 [7]: 0.95 µM; EC90 [8]: > 50 µM; FI [9]: >455; FI [10]: >53
Nc1ccn([C@@H]2CS[C@H](CO)O2)c(=O)n1 [LAMIVUDINE] | > 100 µM | 0.07 µM | > 100 µM | > 100 µM | – | 0.008 µM | –
Nc1ccn([C@H]2C[Se][C@@H](CO)O2)c(=O)n1 (stereo in doubt; (+)) | – | – | – | – | 3.4 µM | – | IC50 (CCRF-CEM [1]; ccrf-cem): 100 µM; EC50 [5]: 8.62 µM; EC50 [6]: 50 µM; EC90 [7]: 35.1 µM; EC90 [8]: 50 µM; IC50 ([3]; pbm): 100 µM; IC50 (Vero [4]; vero): 100 µM; FI [9]: >6; FI [10]: >1
Nc1ncnc2c1ncn2[C@@H]1C[Se][C@@H](CO)O1 | > 100 µM | > 100 µM | > 100 µM | > 100 µM | – | > 10 µM | –
Cc1cn([C@@H]2C[Se][C@@H](CO)O2)c(=O)[nH]c1=O | > 100 µM | > 100 µM | > 100 µM | > 100 µM | – | > 10 µM | –
Nc1ncnc2c1ncn2[C@H]1C[Se][C@@H](CO)O1 | > 100 µM | > 50 µM | > 100 µM | > 100 µM | – | > 10 µM | –
O=c1ccn([C@H]2C[Se][C@@H](CO)O2)c(=O)[nH]1 | – | > 100 µM | > 100 µM | – | – | > 10 µM | IC50 (CCRF-CEM [11]): > 100 µM; IC50 (Vero [12]): > 100 µM

Reference: ChEMBL document CHEMBL1133470, “Synthesis and antiviral activity of oxaselenolane nucleosides” (J Med Chem, 2000)
